5HT1a antag: human 5-HT1a receptor antagonists, primary screen, cell-based, CHO, Ga15 NFAT-bla reporter; 62,000 compounds, 0.68% hits; inhibition, % at 10 µM; 5-hydroxytryptamine receptor 1A (Homo sapiens), P08908; CHO 5-HT1a Ga15 NFAT-bla reporter, antagonist mode; AID 612, 2007;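 active means inhibition above the mean of all tested compounds plus 3 SD, cut at about 43% in these data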;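 further: receptor stimulated by 5-CT agonist at 100 nM near EC80; beta-lactamase reporter measured by ratiometric fluorescence of a cleavable substrate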
S1P1 ag-PAM: S1P1 agonists and agonism potentiators, primary screen, cell-based, primary and confirmation screens, CRE-bla reporter; Sphingosine 1-phosphate receptor 1 (Homo sapiens), P21453; S1P1 CRE-bla cells, forskolin, beta-lactamase FRET, potentiator mode; S1P1 agonist co-added at EC20, 2 nM; 100% = saturating reference agonist, 0% = basal; activation, % at 9.5 µM; 56,000 compounds, 0.57% hits;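 active means activation above a cutoff set at the mean activation of all tested compounds plus 3 SD, cut at about 54% in these data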;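 further: forskolin at 4 µM as EC80 and the EC20 agonist is SEW2871; 100% = SEW2871 at its EC100 plus forskolin at EC80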
5HT1E ag: 5-HT1E receptor agonists, primary screen, cell-based, HTS; 5-hydroxytryptamine receptor 1E (Homo sapiens), P28566; CHO 5-HT1E Ga15 NFAT-bla reporter, FRET; 0% DMSO wells, 100% control agonist wells; activation, % at 6 µM; 65,000 compounds, 0.69% hits; AID 574, 2007;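 active means activation above a set limit, the screen-wide mean activation plus 3 SD, cut at about 8.5% in these data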;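 further: 100% = positive control agonist at 1 µM giving full maximal response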
Target sequence (P28566 whole entry, looked up): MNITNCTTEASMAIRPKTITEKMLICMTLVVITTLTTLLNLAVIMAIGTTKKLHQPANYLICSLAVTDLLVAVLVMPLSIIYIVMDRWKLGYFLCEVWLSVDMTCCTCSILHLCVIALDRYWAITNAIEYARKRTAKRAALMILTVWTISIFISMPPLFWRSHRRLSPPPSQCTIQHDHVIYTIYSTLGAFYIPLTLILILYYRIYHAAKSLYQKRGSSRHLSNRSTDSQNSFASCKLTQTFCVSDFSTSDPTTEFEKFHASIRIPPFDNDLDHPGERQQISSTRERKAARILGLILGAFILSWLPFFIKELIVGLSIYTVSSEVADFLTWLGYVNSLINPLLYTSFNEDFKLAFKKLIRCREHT
5HT1a ag: human 5-HT1a receptor agonists, primary screen, cell-based, CHO, Ga15 NFAT-bla reporter | 65,000 compounds, 0.56% hits | CHO 5-HT1a Ga15 NFAT-bla reporter, FRET ratio; 0% basal, 100% maximal reference agonist | activation, % at 10 µM | 5-hydroxytryptamine receptor 1A (Homo sapiens), P08908 | AID 567, 2006;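 active means activation above the screen-wide mean activation plus 3 SD, cut at about 19% in these data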;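 further: 0% = DMSO wells and 100% = 5-CT at EC100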
5HT1E antag: 5-HT1E receptor antagonists, primary screen, cell-based, HTS; 5-hydroxytryptamine receptor 1E (Homo sapiens), P28566; CHO 5-HT1E Ga15 NFAT-bla reporter, FRET, antagonist; inhibition, % at 6 µM; 65,000 compounds, 0.99% hits;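 active means inhibition above a set limit, the mean inhibition across every tested compound plus 3 SD, cut at about 29% in these data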;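 further: signal is the 460 over 535 nm emission ratio of beta-lactamase substrate; 0% = agonist plus DMSO wells and 100% = wells without agonist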
S1P3 ag: human S1P3 receptor agonists, primary screen, cell-based, primary and confirmation, NFAT-BLA reporter; Sphingosine 1-phosphate receptor 3 (Homo sapiens), Q99500; S1P3 NFAT-BLA reporter cells, agonism, FRET ratio; relative to 1 µM S1P, basal subtracted; activation, % at 4.5 µM; AID 373, 2006; 60,000 compounds, 0.1% hits;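 active means activation above the screen-wide mean plus 3 SD, cut at about 4.5% in these data, passing the limit was not always enough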
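Benchmarks: high control 1 µM S1P / System: stable CHO line with human S1P3, Gα16, NFAT-BLA reporter / Dosing: single compound concentration, 4.5 µM final / Timing: 4 h compound at 37 °C, 2 h substrate at RT / Measured by: FRET β-lactamase substrate fluorescence, excitation 405 nm, 460/535 nm emission ratio, background-subtracted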
Numbers without * were called inactive; . = not tested or not shown. Rows were chosen to be rich in hits. Some 3% of all compounds tested hit in one or more screens of this group.

SMILES	5HT1a antag	S1P1 ag-PAM	5HT1E ag	5HT1a ag	5HT1E antag	S1P3 ag
O=c1c2ccccc2nc(SCc2cn3ccsc3n2)n1-c1ccccc1F	12	18	0	10	43*	-1
COc1cccc(Oc2cnc(N)nc2-c2ccc(OC)cc2O)c1	22	13	0	-1	26	-2
CCOC(=O)c1c(NC(=O)c2csc(C)c2)sc(C(C)=O)c1C	-2	-5	-1	-3	4	-1
Cc1ccc(OCCn2c(NC(=O)c3ccco3)nc3ccccc32)cc1	39	-9	1	-2	5	-2
CC(=O)Nc1nc(=O)c2ccccc2s1	47*	-1	-1	-5	-10	-2
COc1ccc(CNC(=O)c2cc3c(C)nc4ccccc4c3o2)c(OC)c1	17	94*	0	2	16	-2
Cc1nc(Nc2ccc(F)cc2)[nH]c(=O)c1CCC(C)C	52*	39	0	1	-8	-2
CCOc1ccc(-c2nnc(-c3ccco3)o2)cc1OCC	-14	99*	0	-2	-1	0
CCOc1ccc(NC(=O)CCN2CCN(c3ccccc3)CC2)cc1	68*	-17	0	3	23	-2
Cc1ccc(-n2ncc(C(=O)NCc3ccc4c(c3)OCO4)c2NC(=O)c2ccco2)cc1C	11	20	1	0	-3	-1
O=C(Nc1ccc2c(c1)OCO2)C1(S(=O)(=O)c2ccc(Cl)cc2)CC1	-5	6	-2	-2	-2	-1
Cc1ccc(NC(=O)CC2Nc3ccccc3NC2=O)cc1Cl (configuration not stated)	-15	-82	14*	34*	11	5.9*
CCCOC(=O)c1ccc(OCC(O)Cn2c(C)nc3ccccc32)cc1 (configuration not stated)	1	95*	2	2	-1	-1
CCCCN(C)CCNC(=O)Cn1ncc2c(=O)oc3ccc(C)cc3c21	1	1	10*	-1	-10	0
CC(C)(C)C(=O)NC1(C(F)(F)F)C(=O)Nc2c1c(=O)[nH]c(=O)n2Cc1ccco1 (configuration not stated)	-8	-10	1	-2	-6	1
COc1ccc(NC(=O)CN(c2ccc(C)cc2)S(=O)(=O)c2c(C)nn(C)c2C)cc1OC	-3	5	0	0	6	0
Cc1cc(NC(=O)c2oc3ccccc3c2C)ccc1-n1cnnn1	6	79	0	1	-5	-2
N=c1sc2ccccc2n1-c1ccccc1	-7	.	25*	3	25	.
COC(=O)c1ccc(OCC2c3cc(OC)c(OC)cc3CCN2C(=O)c2ccco2)cc1 (configuration not stated)	23	.	0	3	36*	.
COc1ccc(OC)c(NC(=O)CCN2CCN(c3ccccc3)CC2)c1	5	-16	0	0	2	-1
O=c1nc(C(F)(F)F)nc2ccccn12	9	.	-1	21*	-4	-2
CCOC(=O)c1sc(NC(=O)C2CCCO2)c(C(=O)OC)c1C (configuration not stated)	-12	.	0	0	-7	-1
COc1cc2c(cc1OC)C(C(=O)NCc1cccnc1)C(c1cccnc1)N(C)C2=O (configuration not stated)	-3	.	0	-2	9	.
CCC(C)NS(=O)(=O)c1ccc(NS(C)(=O)=O)cc1 (configuration not stated)	-2	-2	0	-2	-3	0
COc1cc(C2C(C#N)=C(N)Oc3cc(N)ccc32)cc(OC)c1OC (configuration not stated)	.	-14	0	1	57*	-4
SMILES	5HT1a antag	S1P1 ag-PAM	5HT1E ag	5HT1a ag	5HT1E antag	S1P3 ag
COc1ccc(-c2cc(C(F)(F)F)nc(NCc3ccco3)n2)cc1OC	30	.	1	-1	26	.
CCC(=O)N1CCc2cc(OC)c(OC)cc2C1COc1ccc(C(=O)OC)cc1 (configuration not stated)	18	.	-1	1	37*	.
Cc1ccc(Cn2ncc3c(N4CCN(c5ccccc5C)CC4)ncnc32)cc1	31	52	2	3	-1	-1
c1ccc(-c2nc(-c3ccncc3)no2)cc1	-6	.	0	0	1	0
COc1ccccc1-c1nc(-c2cccc(C)c2)no1	10	99*	0	-1	5	-1
CCC(Sc1nc2sc(C(=O)OC)c(C)c2c(=O)n1N)C(=O)NCC1CCCO1 (configuration not stated)	-1	.	0	1	-11	.
CCCCC(=O)NC1(C(F)(F)F)C(=O)Nc2c1c(=O)[nH]c(=O)n2Cc1ccco1 (configuration not stated)	9	8	0	-1	0	-1
Cc1cc(NC(=O)Cn2cnc3sc(C)c(-c4ccccc4)c3c2=O)no1	10	1	-1	-3	0	0
Cc1ccc(-c2csc3ncnc(Sc4nnc(CN5CCCCCC5=O)o4)c23)cc1	76*	93*	0	-3	48*	-2
CCc1ccccc1NC(=O)CC(O)(C(=O)OC)C(F)(F)F (configuration not stated)	-3	12	-1	-1	3	-1
CCCn1nc(NS(=O)(=O)c2ccccc2)c2cc3ccccc3nc21	0	19	2	24*	-1	-1
Cc1c(C(=O)OCc2ccccc2)[nH]c2c1C(=O)CC(c1ccco1)C2 (configuration not stated)	58*	-1	-1	1	84*	-1
CCn1cc(C(=O)NC2CCc3ccccc32)c(=O)c2ccc(C)nc21 (configuration not stated)	3	-11	0	-1	4	-1
CCn1c(SCC(=O)Nc2cc(C)ccc2C)nc2c(c1=O)SC(C)C2 (configuration not stated)	13	-6	1	70*	0	-1
COc1cc(OC)nc(NC(=O)COC(=O)C2CCCCC2)n1	-1	4	1	91*	-1	-1
CCCCn1c(NC(=O)c2ccc(F)cc2)c(C#N)c2nc3ccccc3nc21	5	-190	9.1*	29*	-3	4.7*
O=C(Nc1ccc(F)cc1F)NC1CC(=O)N(Cc2ccccc2)C1 (configuration not stated)	-10	-7	0	-3	2	0
O=C(Nc1ccc(Cn2nnc3ccccc32)cc1)c1ccco1	4	-16	0	0	-6	0
Cc1ccc(Cn2c(Sc3nnc(C)s3)nc3c2c(=O)[nH]c(=O)n3C)cc1	-4	1	0	-1	41*	-1
